Data as given in ChEMBL document CHEMBL1949567, “Novel synthesis and biological evaluation of enigmols as therapeutic agents for treating prostate cancer” (ACS Med Chem Lett, 2011).
Active and inactive are the calls of the source. The calls are words filed in the database; no cut-off is given here.

What was measured:
[1] = tested on: PC-3; test: Anticancer activity against androgen insensitive human PC3 cells xenografted nude mouse model assessed as decrease in tumor growth rate administered at 10 mg/kg, po once daily administered from day 16 after implantation; format: functional, organism-based; parameters: dose 10 mg/kg
In short: (§1)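 Nude mice bearing established PC-3 tumors (n = 10) given 10 mg/kg daily by oral gavage from day 16 after implantation, with vehicle controls. Tumor growth and body weight measured over time. Growth rates compared by mixed model for repeated measurements, weights by ANOVA.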

[2] = tested on: PC-3; test: Cytotoxicity against human PC3 cells after 24 hrs by WST-1 assay; format: functional, cell-based; conditions: PC-3, 24 h
In short: (§2)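 PC-3 (androgen-independent) and LNCaP (androgen-sensitive) prostate cancer cells treated for 24 h. Cytotoxicity read by WST-1 assay. IC50 calculated from the resulting data.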

[3] = tested on: Mus musculus; test: Toxicity in androgen insensitive human PC3 cells xenografted nude mouse model assessed as body weight change administered at 10 mg/kg, po once daily administered from day 16 after implantation; format: organism-based, PC-3; parameters: dose 10 mg/kg, route oral; conditions: in vivo; in short: as §1
[4] = tested on: LNCaP; test: Cytotoxicity against human LNCAP cells after 24 hrs by WST-1 assay; format: functional, cell-based; in short: as §2
[5] = AUC (0 to infinity) in CD-1/Swiss Webster mouse at 10 mg/kg, po by LC/MS/MS analysis; format: ADME, organism-based; parameters: time infinity, dose 10 mg/kg, route oral; conditions: plasma
In short: (§3)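 Outbred male Swiss Webster or CD-1 mice, n = 3 per time point, single oral dose of 10 or 30 mg/kg in 10% ethanol/90% olive oil given at 5 mL/kg. Blood drawn from submandibular vein or retro-orbital plexus at set time points. PK parameters calculated from mean plasma concentrations (nM).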

[6] = AUC (0 to infinity) in CD-1/Swiss Webster mouse at 30 mg/kg, po by LC/MS/MS analysis; format: ADME, organism-based; parameters: time infinity, dose 30 mg/kg, route oral; conditions: plasma; in short: as §3
[7] = tested on: Mus musculus; test: (§4) Apparent volume of distribution during terminal phase in CD-1/Swiss Webster mouse at 30 mg/kg, po by LC/MS/MS analysis; format: ADME, organism-based; parameters: dose 30 mg/kg, route oral; conditions: in vivo; in short: as §3
[8] = Apparent oral clearance in CD-1/Swiss Webster mouse at 30 mg/kg, po by LC/MS/MS analysis; format: ADME, organism-based; parameters: dose 30 mg/kg, route oral; conditions: in vivo; in short: as §3
[9] = tested on: Mus musculus; test: Toxicity in androgen sensitive human LNCAP cells xenografted castrated mouse model assessed as body weight change at 10 mg/kg, po once daily after day 14 of implantation; format: organism-based; parameters: dose 10 mg/kg, route oral; conditions: in vivo
In short: (§5)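 Nude mice bearing palpable subcutaneous LNCaP tumors (n = 10–12 per group). Castration or sham surgery on Day 13 after implantation. Daily oral gavage of 10 mg/kg or vehicle from Day 14. Tumor growth followed over time and body weights monitored. Controls sacrificed Day 36 for tumor burden; some groups continued longer. Growth analysed by mixed model for repeated measurements, weights by ANOVA.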

[10] = Cmax in CD-1/Swiss Webster mouse at 10 mg/kg, po by LC/MS/MS analysis; format: ADME, organism-based; parameters: dose 10 mg/kg, route oral; conditions: in vivo; in short: as §3
[11] = tested on: LNCaP; test: Anticancer activity against androgen sensitive human LNCAP cells xenografted nude mouse model assessed as reduction in tumor growth rate administered at 10 mg/kg, po once daily after day 14 of implantation measured on day 36 relative to control; format: functional, organism-based; parameters: dose 10 mg/kg; in short: as §5
[12] = Half life in CD-1/Swiss Webster mouse at 10 mg/kg, po by LC/MS/MS analysis; format: ADME, organism-based; parameters: dose 10 mg/kg, route oral; conditions: in vivo; in short: as §3
[13] = Half life in CD-1/Swiss Webster mouse at 30 mg/kg, po by LC/MS/MS analysis; format: ADME, organism-based; parameters: dose 30 mg/kg, route oral; conditions: in vivo; in short: as §3
[14] = Tmax in CD-1/Swiss Webster mouse at 10 mg/kg, po by LC/MS/MS analysis; format: ADME, organism-based; parameters: dose 10 mg/kg, route oral; conditions: in vivo; in short: as §3
[15] = tested on: PC-3; test: Anticancer activity against androgen insensitive human PC3 cells xenografted nude mouse model assessed as decrease in tumor growth rate administered at 10 mg/kg, po once daily administered from day 22 to day 34 after implantation coadministered with docetaxel relative to control; format: functional, organism-based; parameters: dose 10 mg/kg
In short: (§6)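 Nude mice bearing PC-3 xenografts (n = 15). Daily oral gavage at 10 mg/kg from Day 22 to Day 34 after implantation. Docetaxel 15 mg/kg or vehicle given i.p. on Days 22 and 29, alone or combined with gavage. Tumor growth and body weight followed. Growth analysed by mixed model for repeated measurements, weights by ANOVA.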

[16] = AUC (0 to t) in CD-1/Swiss Webster mouse at 30 mg/kg, po by LC/MS/MS analysis; format: ADME, organism-based; parameters: dose 30 mg/kg, route oral; conditions: plasma; in short: as §3
[17] = Drug uptake in rat prostate tissue at 100 mg/kg, po; format: ADME, organism-based, Prostate gland; parameters: dose 100 mg/kg, route oral; conditions: in vivo, read-out: Drug uptake
[18] = tested on: LNCaP; test: Anticancer activity in androgen sensitive human LNCAP cells xenografted castrated mouse model assessed as reduction in tumor growth rate administered at 10 mg/kg, po once daily from day 14 after implantation measured on day 38 relative to control; format: functional, organism-based; parameters: dose 10 mg/kg; in short: as §5
[19] = tested on: PC-3; test: Anticancer activity against androgen insensitive human PC3 cells xenografted nude mouse model assessed as decrease in tumor growth rate administered at 10 mg/kg, po once daily administered from day 16 after implantation
[20] = Apparent volume of distribution during terminal phase in CD-1/Swiss Webster mouse at 10 mg/kg, po by LC/MS/MS analysis; format: ADME, organism-based; parameters: dose 10 mg/kg, route oral; conditions: in vivo, read-out: Vz/F; in short: as §3
[21] = tested on: Mus musculus; test: Toxicity in androgen sensitive human LNCAP cells xenografted nude mouse model assessed as body weight change at 10 mg/kg, po once daily after day 14 of implantation; format: organism-based; parameters: dose 10 mg/kg, route oral; conditions: in vivo; in short: as §5
[22] = AUC (0 to t) in CD-1/Swiss Webster mouse at 10 mg/kg, po by LC/MS/MS analysis; format: ADME, organism-based; parameters: dose 10 mg/kg, route oral; conditions: plasma; in short: as §3
[23] = tested on: PC-3; test: Anticancer activity against androgen insensitive human PC3 cells xenografted nude mouse model assessed as decrease in tumor growth rate administered at 10 mg/kg, po once daily administered from day 22 to day 34 after implantation relative to control; format: functional, organism-based; parameters: dose 10 mg/kg; in short: as §6
[24] = tested on: Mus musculus; test: Toxicity in androgen insensitive human PC3 cells xenografted nude mouse model assessed as body weight change administered at 10 mg/kg, po once daily administered from day 22 to day 34 after implantation; format: organism-based, PC-3; parameters: dose 10 mg/kg, route oral; conditions: in vivo; in short: as §6
[25] = Cmax in CD-1/Swiss Webster mouse at 30 mg/kg, po by LC/MS/MS analysis; format: ADME, organism-based; parameters: dose 30 mg/kg, route oral; conditions: in vivo; in short: as §3
[26] = Tmax in CD-1/Swiss Webster mouse at 30 mg/kg, po by LC/MS/MS analysis; format: ADME, organism-based; parameters: dose 30 mg/kg, route oral; conditions: in vivo; in short: as §3
[27] = Apparent oral clearance in CD-1/Swiss Webster mouse at 10 mg/kg, po by LC/MS/MS analysis; format: ADME, organism-based; parameters: dose 10 mg/kg, route oral; conditions: in vivo; in short: as §3
[28] = tested on: PC-3; test: Anticancer activity against androgen insensitive human PC3 cells xenografted nude mouse model assessed as decrease in tumor growth rate administered at 15 mg/kg, ip administered once in a week on day 22 to day 29 after implantation relative to control; format: functional, organism-based; parameters: dose 15 mg/kg; in short: as §6
[29] = as §4; format: ADME, organism-based; parameters: dose 30 mg/kg, route oral; conditions: CD-1/Swiss Webster, in vivo, read-out: Vz/F; in short: as §3

Row | SMILES | Activity [1] | IC50 [2] | Activity [3] | IC50 [4] | AUC(0-inf) [5] | AUC(0-inf) [6] | CL/F [8] | Cmax [10] | half-life [12] | half-life [13] | Tmax [14] | AUC(0-t) [16] | Vd/F [20] | AUC(0-t) [22] | Cmax [25] | Tmax [26] | CL/F [27] | also measured
1 | CCCCCCCCCCCCC[C@@H](O)C[C@H](O)[C@H](C)N | Active | 10.2 µM | 0.3% | 9.7 µM |  |  |  |  |  |  |  |  |  |  |  |  |  | 
2 | CCCCCCCCCCCCC[C@H](O)C[C@@H](O)[C@H](C)N | Active | 9.7 µM | 0.3% | 5 µM |  |  |  |  |  |  |  |  |  |  |  |  |  | 
3 | CCCCCCCCCCCCC[C@H](O)C[C@H](O)[C@H](C)N [ENIGMOL] | Active | 10.3 µM |  | 9.7 µM | 2.54 µM·h | 6.96 µM·h | 233 mL/min/kg | 137 nM | 11 h | 5 h | 2 h | 5.96 µM·h | 211 L/kg | 1.88 µM·h | 705 nM | 2 h | 217 mL/min/kg | Vz/F [7]: 107 L/kg; Activity [9]: < 6%; Activity [11]: Active; Activity [15]: Active; concentration [17]: 10000 nM; Activity [18]: Active; Activity [19]: Active; Activity [21]: < 6%; Activity [23]: Active; Activity [24]: 0.3%
4 | CC(=O)O[C@@]12CO[C@@H]1C[C@H](O)[C@@]1(C)C(=O)[C@H](O)C3=C(C)[C@@H](OC(=O)[C@H](O)[C@@H](NC(=O)OC(C)(C)C)c4ccccc4)C[C@@](O)([C@@H](OC(=O)c4ccccc4)[C@H]21)C3(C)C |  |  |  |  |  |  |  |  |  |  |  |  |  |  |  |  |  | Activity [28]: Active
5 | CCCCCCCCCCCCC[C@H](O)C[C@H](O)[C@H](C)NC |  | 10.5 µM |  | 25 µM | 5.99 µM·h | 17.9 µM·h | 83.3 mL/min/kg | 232 nM | 15 h | 12 h | 4 h | 13.6 µM·h | 117 L/kg | 3.86 µM·h | 1120 nM | 2 h | 83.3 mL/min/kg | Vd/F [29]: 90 L/kg
6 | CCCCCCCCCCCCC[C@@H](O)C[C@@H](O)[C@H](C)N |  | 49.3 µM |  | 50 µM |  |  |  |  |  |  |  |  |  |  |  |  |  | 
